Data from ChEMBL document CHEMBL1155931, “Sulfur-substituted naphthalimides as photoactivatable anticancer agents: DNA interaction, fluorescence imaging, and phototoxic effects in cultured tumor cells” (Bioorg Med Chem, 2008).
Activity calls are given as the source filed them. The calls are words filed in the database; no cut-off is given here.

Key:
Escherichia coli = experiment: Induction of photocleave of Escherichia coli pBR322 DNA after irradiation for 2 hrs at 265 nanometer; conditions: in the assay text read “365 nanometer” for “265 nanometer”
Outline: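 pBR322 supercoiled plasmid (0.25 µg) in Tris–HCl pH 7.5 with compound at 50 µM (DMSO stock). Irradiated 2 h at 365 nm (8 W, 10 cm). Run on 1% agarose, ethidium bromide stain. Nicked/linear DNA quantified as percentage of total, mean of two experiments.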

MCF7 [1] = experiment: Antiproliferative activity against human MCF7 cells after 24 hrs of drug exposure followed by 72 hrs incubation in drug free media; assay type: functional, cell-based
Outline: (§1)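 Cells grown in MEM with 10% FCS at 37 °C, 5% CO2. Seeded for 48 h (HT-29) or 72 h (MCF-7) before drug. Graded concentrations were tested in six replicates. Continuous runs lasted 72 h (HT-29) or 96 h (MCF-7). Short runs used 24 h drug, then drug-free medium, optionally irradiated 20 min at 366 nm (4 W lamp, 5 cm). Biomass read by crystal violet. IC50 is the mean of ≥2 independent experiments.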

HT-29 [2] = experiment: Antiproliferative activity against human HT29 cells after 24 hrs of drug exposure followed by irradiation at 366 nanometer for 20 mins and subsequent incubation of 48 hrs in drug free media; assay type: functional, cell-based; conditions: HT-29, light or radiation study; outline: as §1
MCF7 [3] = experiment: Antiproliferative activity against human MCF7 cells after 96 hrs by crystal violet staining; assay type: functional, cell-based; conditions: MCF7, 96 h; outline: as §1
HT-29 [4] = experiment: Antiproliferative activity against human HT29 cells after 72 hrs by crystal violet staining; assay type: functional, cell-based; conditions: HT-29, 72 h; outline: as §1
DNA [5] = experiment: Binding affinity to calf thymus DNA assessed as change in melting temperature at concentration of 0.1 [compound]/[DNA]; assay type: nucleic-acid assay; conditions: Bos taurus
Outline: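 CT DNA at 200 µM nucleotide with compound at 20 µM in 10 mM phosphate buffer, pH 7.2, 1% DMSO. Melting followed at 260 nm in 1 °C steps. Tm taken as the midpoint from first-derivative curves. ΔTm accurate within ±1 °C.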

HeLa = experiment: Reduction of topoisomerase 2alpha protein level in human HeLa cells by Western blotting; assay type: functional, cell-based
MCF7 [6] = experiment: Antiproliferative activity against human MCF7 cells after 24 hrs of drug exposure followed by irradiation at 366 nanometer for 20 mins and subsequent incubation of 72 hrs in drug free media; assay type: functional, cell-based; conditions: MCF7, light or radiation study; outline: as §1
HT-29 [7] = experiment: Antiproliferative activity against human HT29 cells after 24 hrs of drug exposure followed by 48 hrs incubation in drug free media; assay type: functional, cell-based; outline: as §1
DNA [8] = experiment: Binding affinity to calf thymus DNA assessed as decrease in helical B conformation at 245 nanometer wavelength by circular dichroism; assay type: nucleic-acid assay; conditions: Bos taurus
Outline: (§2)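 CD spectra of CT DNA (200 µM nucleotide) after 60 min incubation with 20 µM compound. Recorded after equilibration, when ellipticity no longer changed. DNA concentration set by ε260 = 6600 M^-1 cm^-1.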

DNA [9] = experiment: Binding affinity to calf thymus DNA assessed as increase in base stacking at 275 nanometer wavelength by circular dichroism; assay type: nucleic-acid assay; conditions: Bos taurus; outline: as §2

Row | Compound | Activity (Escherichia coli) | IC50 (MCF7 [1]) [µM] | IC50 (HT-29 [2]) [µM] | IC50 (MCF7 [3]) [µM] | IC50 (HT-29 [4]) [µM] | ΔTm (DNA [5]) [°C] | Activity (HeLa) | IC50 (MCF7 [6]) [µM] | IC50 (HT-29 [7]) [µM] | Activity (DNA [8]) | Activity (DNA [9])
1 | CN(C)CCN1C(=O)c2cccc3c(Sc4ccccc4N)ccc(c23)C1=O | Active | 4.8 | 2.8 | 2.6 | 2.9 | 9 | Active | 4.9 | 2.8 | Active | –
2 | CN(C)CCN1C(=O)c2cccc3cccc(c23)C1=O | Active | 11.6 | 5.3 | 4.5 | 3.5 | 6 | Active | 11.3 | 7.2 | – | –
3 | CN(C)CCN1C(=O)c2cccc3c(Sc4nc5ccccc5s4)ccc(c23)C1=O | Active | 7.3 | 1.8 | 2.7 | 4.4 | 3 | Active | 2.4 | 5.5 | – | –
4 | CCSc1ccc2c3c(cccc13)C(=O)N(CCS)C2=O | Active | > 50 | > 50 | > 50 | – | 2 | – | > 50 | > 50 | – | –
5 | CN(C)CCN1C(=O)c2cccc3c(SCc4ccccc4)ccc(c23)C1=O | Active | 6.7 | 1.3 | 3.4 | 4.1 | 7 | inactive | 1.7 | 4.8 | Active | Active
6 | CN(C)CCN1C(=O)c2cccc3c2c(cc2c4ccccc4sc32)C1=O | – | 0.17 | 0.21 | 0.2 | 0.62 | – | Active | 0.18 | 0.23 | – | –
7 | CCCCSc1ccc2c3c(cccc13)C(=O)N(CCN(C)C)C2=O | Active | 5.7 | 3 | 2.6 | 4.6 | 8 | inactive | 4 | 4.3 | Active | Active
8 | CCSc1ccc2c3c(cccc13)C(=O)N(CCN(C)C)C2=O | Active | 4.5 | 2.5 | 4.4 | 1.9 | 8 | Active | 4.3 | 2.2 | Active | Active
